Article PMC7132253 (Proceedings of the National Academy of Sciences of the …, 2020)
Residue numbers refer to the chain shown, from its start. Names may count otherwise.

Assays:
WT mIL-2 = target: T1, WT mIL-2 (Mus musculus, UniProt P04351); assay: NMR titration with line shape analysis; assay type: binding
T1 sequence (P04351 21-169): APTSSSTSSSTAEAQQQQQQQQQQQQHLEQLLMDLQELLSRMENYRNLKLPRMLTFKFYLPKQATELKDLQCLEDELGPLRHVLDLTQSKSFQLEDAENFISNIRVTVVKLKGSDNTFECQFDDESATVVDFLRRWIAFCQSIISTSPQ
Method in brief: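 Kd derived by line-shape analysis (TITAN) of fast-exchange shifts of the V129γ2 and L133δ2 methyl peaks. Errors propagated from spectral signal-to-noise.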

[1] = tested on: IL-2Rα+ mouse CTLL-2 cells; assay: STAT5 phosphorylation; assay type: cell-based; conditions: IL-2Rα+ CTLL-2 cells
[2] = target: wild-type mouse interleukin-2 (mouse, UniProt P04351); assay: ITC
JES6-1 = assay: Isothermal titration calorimetry of mIL-2 into JES6-1; assay type: binding; conditions: ITC

Molecule: COC(=O)[C@H](Cc1ccc(C#Cc2ccccc2)cc1)NC(=O)C[C@H]1CCCN(C(=N)N)C1 [Ro 26-4550]
- Kd (WT mIL-2): 39400 ± 5500 nM

B1: JES6-1 anti-mouse IL-2 monoclonal antibody (antibody, V domains shown)
VH: EIQLQQSGPELRRPGSSVKLSCKASGYNITDYLIHWVRHRPEHGLEWIGWIDPEDGETRYAQKFQSKATLTADTSSNAAYMQLSSLTPEDTATYFCARSLDSTYIYPFAYWGQGTLVTVSS
VL: DIVMTQSPFSLAVSEGEMVTINCKSSQSLLSSGNQKNYLAWYQQKPGQSPKLLIYYASTGQSGVPDRFIGSGSGTDFTLTISDVQAEDLADYYCLQHYISPPTFGAGTKLELK
- effect of JES6-1 on mIL-2-mediated STAT5 activation [1]: fivefold reduced
- Kd [2]: 2 nM
- dH [2]: 12.7 kcal⋅mol^−1

B2: WT mIL-2: wild-type mouse interleukin-2 (amino acids 1-149), recombinant, expressed in E. coli (protein, UniProt P04351 21-169, looked up)
Interleukin-2: T1 sequence (P04351 21-169)
- Kd (JES6-1; 20 °C, 20 mM phosphate pH 7.2, 150 mM NaCl): 2 nM

B3: R52A mIL-2: designed point mutant R52A of mouse IL-2 that eliminates all C-capping interactions (protein)
chain: T1 sequence (P04351 21-169) with R52A
- decrease in binding affinity relative to WT mIL-2 (JES6-1): 1,000 fold
- effect of JES6-1 on mIL-2-mediated STAT5 activation [1]: independent of JES6-1
